Bioassay records from PubChem.
Most compounds without a hit are left out; they make up all but 2% or so of the library.
Bfl-1 A1 inh: inhibitors of the anti-apoptotic protein A1, read as caspase activation; caspase activation, % (concentration not given with the values); MEF A1-2A-BIM cells, Caspase-Glo 3/7 luminescence, 3 h; percent of clofoctol response, vehicle zero; AID 2462; actives 0.066% (n = 330,000);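 active = over half of replicate activation scores above 10%, or exactly half above 10 with the replicate mean above 10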
MC4R antagonist: antagonists of human melanocortin 4 receptor (MC4R) | MC4R-expressing cells, MTII-stimulated cAMP, LANCE TR-FRET | inhibition, % at 6.5 µM | actives 0.48% (n = 360,000) | AID 540295;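 active = inhibition above its plate's cutoff, the mean of tested wells on that plate plus 3 SD, cut at about 29% in these data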;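 also: 0% = Melanotan II alone and 100% = Melanotan II plus saturating MCL0020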
Target sequence (P32245 whole entry, looked up): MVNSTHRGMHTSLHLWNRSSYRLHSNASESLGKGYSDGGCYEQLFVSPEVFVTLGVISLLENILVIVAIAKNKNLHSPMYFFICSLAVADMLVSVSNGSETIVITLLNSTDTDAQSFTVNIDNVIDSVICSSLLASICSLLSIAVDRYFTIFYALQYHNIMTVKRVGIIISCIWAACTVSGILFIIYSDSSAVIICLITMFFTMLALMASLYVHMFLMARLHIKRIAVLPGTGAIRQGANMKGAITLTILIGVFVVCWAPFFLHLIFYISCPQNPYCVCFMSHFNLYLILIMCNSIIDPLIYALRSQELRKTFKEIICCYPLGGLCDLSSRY
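Material: U2OS-MC4R stable cell line | Reagent: Melanotan II challenge after compound preincubation | Doses: One concentration, 6.5 µM nominal | Incubation: 30-min compound preincubation, 1-h Melanotan II challenge, 1-h detection, room temperature | Signal: TR-FRET cAMP assay | Replicates: One well per compound, no replicates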
XBP1 UPR activ: adaptive UPR (XBP1) activation; CHO-XBP1 luciferase reporter, IRE1-XBP1 UPR activation, luminescence; percent of tunicamycin response, DMSO as zero; activation, % at 20 µM; actives 0.33% (n = 330,000); AID 463104;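 active = versus positive control, 20 µM dose yields 30% or more activation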;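 also: 100% = tunicamycin at 10 µg/mL and 0% = DMSO only wells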
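Material: IRE1-XBP1 luciferase reporter CHO line / Quantity: one thousand reporter cells per well / Buffer or medium: F12 with 10% serum / Compound: 20 µM single concentration, DMSO 1% / Times: 6 h treatment, 37 °C / Detection: Steady-Glo luciferase glow luminescence, 10 min after reagent addition / Benchmarks: tunicamycin high, DMSO low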
CHOP UPR activ: apoptotic UPR (CHOP) activation; CHO-CHOP luciferase reporter, luminescence; percent of tunicamycin response over DMSO baseline; activation, % at 10 µM; actives 0.34% (n = 330,000);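 active = at 10 µM dose, activation of 40% or more, normalized to positive control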;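 also: 100% = tunicamycin at 10 µg/mL and 0% = DMSO alone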
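Dosing – one dose, 10 µM in 0.5% DMSO · System – CHO-CHOP cells, stable luciferase reporter of PERK-eIF2a-CHOP signalling · Input – 500 cells/well · Control set – tunicamycin 10 µg/mL final as positive, DMSO-only wells as negative · Timing – 6 h compound treatment, 37 °C · Measure – % activation vs tunicamycin · Technique – luminescence read with Steady-Glo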
MC4R ag barr: activates human MC4R beta-arrestin recruitment; P32245; U2OS MC4R beta-arrestin complementation, luminescence; percent of melanotan II response, DMSO zero; activation, % at 8.9 µM; actives 0.98% (n = 360,000); AID 540308;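 active = activation above a per-plate cutoff, the mean activation of sample wells on that plate plus 3 SD, cut at about 8% in these data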
U2OS cAMP counter: U2OS forskolin cAMP inhibition counter-screen. shares compounds with MC4R antagonist. parental U2OS, LANCE TR-FRET. inhibition, % at 6.5 µM. actives 26% (n = 1,600). AID 602193;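 active = mean inhibition over triplicates above the low-control well mean plus 3 SD, set per campaign, cut at about 13% in these data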;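 also: signal is single emission at 671 nm which falls as cellular cAMP rises; 0% = forskolin-stimulated wells and 100% = buffer without forskolin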
MC4R antag conf: human MC4R cAMP antagonism confirmation | AID 602195 | MC4R-expressing cells, MTII-stimulated cAMP, TR-FRET | shares compounds with MC4R antagonist | actives 27% (n = 1,600) | inhibition, % at 6.5 µM; in the data active = inhibition above about 29%;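 also: 0% = agonist stimulated wells alone and 100% = agonist stimulated wells plus saturating reference antagonist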
Active calls of the source: *; . = no result given.

SMILES	Bfl-1 A1 inh	MC4R antagonist	XBP1 UPR activ	CHOP UPR activ	MC4R ag barr	U2OS cAMP counter	MC4R antag conf
Cc1ccc2[nH]c(O)c(N=NC(=O)c3ccc(NS(=O)(=O)c4cccs4)cc3)c2c1	0	34*	0	1	4	-3	-17
O=C(c1ccc(S(=O)(=O)N2CCCCC2)cc1)N(c1ccccn1)C1CCCCC1	0	32*	2	-2	0	-6	-2
Cn1nccc1NC(=O)Nc1cccc(Cl)c1Cl	1	3	-1	0	-1	.	.
C=CCn1c(Sc2ncc([N+](=O)[O-])s2)n[nH]c1=O	0	43*	-10	-9	-2	30*	31*
O=C(Cn1ncc(Cl)c(Cl)c1=O)NC(=O)NC1CCCCC1	1	38*	-9	-1	-1	36*	67*
O=C(COc1ccc(Br)cc1CO)Nc1ccc(S(=O)(=O)N2CCCCC2)cc1	-1	12	-4	-2	1	.	.
O=C1C2C(c3ccccc3)(C(=O)N1c1ccc(Cl)cc1)C2(c1ccccc1)c1ccccc1 (centres undefined)	0	38*	0	1	1	-7	-6
COC(=O)COc1ccc(S(=O)(=O)N2CCN(c3ccccc3)CC2)cc1	0	50*	-4	-1	-2	14*	28
COCCNC(=O)C1(C)CCCN(Cc2noc(-c3ccccc3OC)n2)C1 (centres undefined)	.	10	.	.	0	.	.
CCOc1ccc(CCNC(=O)CCS(=O)(=O)c2ccc(Br)cc2)cc1OCC	0	29*	-1	0	1	0	10
CCOC(=O)C(=O)N(C)c1c(CC)nc2c(OCc3ccc(OC(F)F)cc3)cccn12	.	1	.	.	0	.	.
CC(NC(=O)Cn1ncc(Cl)c(Cl)c1=O)C12CC3CC(CC(C3)C1)C2 (centres undefined)	0	81*	.	.	-2	32*	46*
O=C(CN(Cc1ccc(Cl)cc1)C(=O)CNS(=O)(=O)c1ccccc1)NCC1CCCO1 (centres undefined)	-1	31*	-2	2	2	0	6
CN(C)C(=O)c1cn(-c2ccc(Cl)cc2)c(=O)c2ccccc12	1	32*	1	1	-2	-1	-15
CCN(CC1CCCO1)C(=O)CCc1nnc(CCc2ccccc2)o1 (centres undefined)	.	-4	.	.	-1	.	.
CC(=NNC(=S)N1CCN(c2ccccn2)CC1)c1nccs1	.	0	.	.	-1	.	.
CC(C)Cc1ccc(-c2cc3nc(NCCc4ccc(S(N)(=O)=O)cc4)ccn3n2)cc1	.	29*	.	.	5	5	3
O=C(Nc1ccccc1C(F)(F)F)c1c(F)cccc1Cl	0	30*	-5	-1	2	1	-6
CC12C(=O)N(c3nccs3)C(=O)C1(C)C1CCC2O1 (centres undefined)	.	5	.	.	1	.	.
O=C1C(O)=CC(=C(c2ccccc2)c2ccccc2)c2ccccc21	.	5	.	.	-3	.	.
CC(=O)NC(=S)Nc1ccc(NC(=O)c2cccs2)cc1	-1	9	3	3	-1	.	.
CN1CCc2c(sc(/N=C/c3cc(Cl)ccc3O)c2C#N)C1	0	39*	1	3	-1	1	4
CCNC(=O)C1(C)CCCN(C(=O)c2cc3ccccc3s2)C1 (centres undefined)	.	2	.	.	-1	.	.
CC(=O)NC(c1cccc(F)c1)c1nc(-c2ccc(N(C)C)cc2)cs1 (centres undefined)	.	2	.	.	-1	.	.
COc1ccc(Cc2nnc(NC(=O)Nc3ccccc3F)s2)cc1	2	1	-2	0	6	.	.
SMILES	Bfl-1 A1 inh	MC4R antagonist	XBP1 UPR activ	CHOP UPR activ	MC4R ag barr	U2OS cAMP counter	MC4R antag conf
CCN(CC)S(=O)(=O)c1ccc(N2CCc3ccccc3C2)nc1	0	25	-2	15	0	.	.
CC1(C(=O)NS(=O)(=O)c2ccccc2Cl)CCN1C(=O)c1ccccc1CCc1ccccc1 (centres undefined)	.	10	.	.	1	.	.
CC(C)C[C@H](N)c1nnc(S(=O)(=O)Cc2ccc(F)cc2)o1	0	43*	-8	17	-4	23*	36*
COc1ccc(NC(=O)CN(C)S(=O)(=O)c2ccc(Cl)cc2)cc1Cl	0	6	-1	1	2	.	.
O=C(COC(=O)c1cc(S(=O)(=O)N2CCOCC2)ccc1O)Nc1cc(S(=O)(=O)N2CCCC2)ccc1Cl	-1	30*	-2	-2	1	4	8
O=C(O)CCC(=O)Nc1ccc(-c2nc3ccc(C(=O)c4ccccc4)cc3[nH]2)cc1	0	-4	1	4	-1	.	.
COc1ccccc1C(=O)NC(=S)N1CCc2ccccc21	0	30*	-2	0	0	-6	-4
Cc1nc(=O)c(-c2ccccc2)c(C)n1-c1ccccc1	1	31*	-5	1	2	-6	-3
O=C(Nc1ccc(F)cc1)C1CCCN(S(=O)(=O)c2cccc3nonc23)C1 (centres undefined)	0	32*	-1	-2	1	0	8
COC(=O)c1ccc(/C=C/C(=O)OCC(=O)Nc2sccc2C(N)=O)cc1	-5	36*	-3	0	4	15*	29*
COc1cccc(/C=N/NC(=O)c2ccc(OCc3cccc(Br)c3)cc2)c1	2	4	-1	1	0	.	.
O=C(Nc1ccccc1)C1C2/C=C\CCCCC21 (centres undefined)	0	8	8	3	0	.	.
Cn1c(/C=C/c2ccccc2)nc2ccccc2c1=O	-4	2	3	2	0	.	.
O=C(COC(=O)CNS(=O)(=O)c1ccc(F)c(F)c1F)Nc1ccc(OC(F)F)cc1	0	29*	0	5	-3	9	18
CC(C)C1Cc2ccccc2-c2[nH]c(=S)[nH]c(=O)c21 (centres undefined)	1	36*	2	-1	4	21*	48*
COc1cc2c(=O)n(CCCC(=O)NCC3CCCO3)c(=O)n(CC(=O)c3ccc(F)cc3)c2cc1OC (centres undefined)	0	30*	0	0	0	0	-3
